Only some compounds are listed: those with a hit (about 2.4% of all), similar ones and a draw of the others.
Jurkat NFkB inh: inhibitors of induced NF-kB luciferase reporter, primary screen, TCR NF-kB activation inhibitor project, cell-based, luminescence, uHTS | Jurkat, PMA/ionomycin-induced NF-kB luciferase reporter | inhibition, % at 4 µM | hit rate 0.53% among 330,000 | AID 435003, 2010; in the data active means inhibition above about 50%
NR2E3 ag-1: inhibitors of NR2E3-RetCOR corepressor binding, primary screen, NR2E3 agonist project, biochemical, TR-FRET, GST-NR2E3, biotin-RetCOR; Photoreceptor-specific nuclear receptor (Homo sapiens), Q9Y5X4; 1536-well; inhibition of corepressor binding, % at 4.78 µM; hit rate 0.12% among 320,000; AID 2300, 2010;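 active means percent inhibition above the cutoff of mean plus 3 SD of all tested compounds, set per screening campaign, cut at about 20% in these data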;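 further: 0% = DMSO wells and 100% = biotin wells as full block of FRET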
Target sequence (Q9Y5X4 whole entry, looked up): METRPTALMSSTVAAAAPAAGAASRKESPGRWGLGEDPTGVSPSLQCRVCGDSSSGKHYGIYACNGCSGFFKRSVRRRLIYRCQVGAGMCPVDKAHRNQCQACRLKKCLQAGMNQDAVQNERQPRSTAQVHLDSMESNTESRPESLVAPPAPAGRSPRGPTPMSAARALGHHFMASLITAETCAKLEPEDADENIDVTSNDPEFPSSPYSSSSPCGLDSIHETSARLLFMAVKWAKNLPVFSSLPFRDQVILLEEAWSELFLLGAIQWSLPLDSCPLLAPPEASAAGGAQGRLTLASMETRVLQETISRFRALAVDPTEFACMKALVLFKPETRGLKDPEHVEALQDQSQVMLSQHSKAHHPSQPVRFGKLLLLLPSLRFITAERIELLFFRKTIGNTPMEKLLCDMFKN
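system = GST-tagged NR2E3 plus biotinylated RetCOR corepressor | input = 1.35 nM GST-NR2E3 | also added = 7 nM biotin-RetCOR | schedule = 5 h incubation at 4 °C | measured by = TR-FRET with europium anti-GST and streptavidin-D2, 340 nm excitation | read-out = percent loss of FRET ratio relative to control wells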
aDG glyco up: activators of alpha-DG glycosylation, primary screen, uHTS, Pro5-aDG cells, AlphaScreen. alpha-DG glycosylation AlphaScreen (IIH6); 0% Pro5, 100% B10-LARGE cell signal. activation, % at 10 µM. hit rate 0.22% among 360,000;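 active means activation of at least 8% versus controls, or a plate z-score of at least 8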;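 further: Pro5 are CHO cells carrying HIG-tagged alpha-DG that lacks glycosylation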
697 NFkB inh: inhibitors of PMA/ionomycin-induced NF-kB reporter, 697 cells, primary screen, B-cell NF-kB inhibitor project, cell-based, luminescence, uHTS; inhibition, % at 4 µM; AID 435022, 2010; 697 B-cell NF-kB luciferase reporter, 16 h; hit rate 0.33% among 330,000; in the data active means inhibition above about 35%
NR2E3 ag-2: NR2E3 agonists in two-hybrid cells, primary screen, cell-based, luminescence, CHO-S, Gal4-NCOR/VP16-NR2E3. Photoreceptor-specific nuclear receptor (Homo sapiens), Q9Y5X4. luciferase. inhibition of corepressor binding, % at 3.98 µM. hit rate 0.35% among 360,000;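 active means inhibition above the mean of all tested compounds plus 3 SD, cut at about 70% in these data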;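 further: 0% = DMSO with NR2E3 transfected cells and 100% = cells lacking NR2E3 construct; higher means lower luciferase signal from less NR2E3 corepressor binding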
MPTP inh: mitochondrial permeability transition pore inhibitors, primary screen, biochemical, isolated mouse mitochondria, absorbance | Ca2+ swelling absorbance, 30 min | inhibition, % at 10 µM | hit rate 1.4% among 360,000;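 active means inhibition of 50% or more, scaled per plate between neutral and stimulator controls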;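 further: 0% = DMSO wells given calcium and 100% = 1 mM EGTA wells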
Jurkat NFkB conf: PMA/ionomycin-induced NF-kB reporter inhibitors, Jurkat retest, confirmation, T-cell NF-kB inhibitor project, cell-based, luminescence, single concentration. inhibition, % at 4 µM. hit rate 27% among 2,700. Jurkat NF-kB luciferase, 16 h. shares compounds with Jurkat NFkB inh. AID 435020, 2010;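 active means inhibition reaching about 45% at 4 µM in either replicate, limit read from the data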;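 further: plate controls were PMA/ionomycin stimulated DMSO wells for no effect and unstimulated DMSO wells for full effect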
697 NFkB conf: PMA/ionomycin-induced NF-kB reporter inhibitors, 697 retest, confirmation, B-cell NF-kB inhibitor project, cell-based, luminescence, single concentration; inhibition, % at 4 µM; hit rate 35% among 2,000; shares compounds with 697 NFkB inh; 697 B-cell NF-kB luciferase, 16 h; in the data active means inhibition mostly above about 28%, no sharp cut-off; inactive means mostly below about 22%
NR2E3 ag conf: NR2E3 agonist confirmation in cells, cell-based, luminescence, CHO-S two-hybrid | shares compounds with NR2E3 ag-2 | CHO-S mammalian two-hybrid NR2E3-NCOR, luciferase luminescence | inhibition, % at 3.98 µM | hit rate 51% among 2,300;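 active means average inhibition above a cutoff equal to the mean inhibition of all tested compounds plus one SD, cut at about 70% in these data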;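 further: 0% = DMSO in NR2E3 cells and 100% = DMSO in cells lacking NR2E3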
VP16 counter: GAL4-VP16 reporter modulators, confirmation, counter-screen for NR2E3 agonist project, cell-based, luminescence, CHO-S, high throughput. hit rate 29% among 2,300. shares compounds with NR2E3 ag-2. CHO-S GAL4-VP16 luciferase reporter. inhibition, % at 3.98 µM;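 active means mean inhibition above a cutoff equal to the average over all tested compounds plus one standard deviation, cut at about 70% in these data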;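 further: luciferase from a UAS reporter driven by GAL4-VP16 transactivation; 0% = DMSO with VP16-transfected cells and 100% = DMSO with cells lacking VP16; higher means less reporter light so more repression of VP16 activity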
Rh123 counter: fluorescence retest of MPTP screen hits in isolated mitochondria, single concentration; hit rate 78% among 5,000; AID 624504, 2012; shares compounds with MPTP inh; inhibition, % at 10 µM; membrane potential, Rhodamine 123 fluorescence; in the data active means inhibition above about 22%;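 further: 0% = DMSO vehicle and 100% = positive control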
MPTP swell DR: mitochondrial permeability transition pore inhibitors, dose response, biochemical, absorbance, uHTS hits | shares compounds with MPTP inh | isolated mitochondria swelling | IC50, µM | hit rate 58% among 780 | AID 651561, 2012; in the data active means IC50 below about 20 µM
MPTP counter DR: fluorescent counter-screen in isolated mitochondria, dose response, counter-screen for MPTP inhibitor project, biochemical, fluorescence, uHTS hits; IC50, µM; shares compounds with MPTP inh; hit rate 49% among 780; AID 651564, 2012; isolated mitochondria counterscreen, fluorescence read-out; in the data active means IC50 below about 80 µM
Starred values were filed as active, the others as inactive; i = inactive; · = no result shown.

SMILES	Jurkat NFkB inh	NR2E3 ag-1	aDG glyco up	697 NFkB inh	NR2E3 ag-2	MPTP inh	Jurkat NFkB conf	Rh123 counter	others
CCCCCCCCC[n+]1cccc2c3ccccc3ccc21	70.8*	4.4	2.6	-23.2	82.1*	88.8*	68.5*	116.5*	NR2E3 ag conf=99.1*;VP16 counter=73.9*
O=C(CN1C(=O)c2ccccc2S1(=O)=O)c1ccc2c(c1)OCCO2	94.4*	1.6	-0.1	93.3*	69.1	0.5	91.7*	·	697 NFkB conf=92.0*;NR2E3 ag conf=84.8*;VP16 counter=66.4
N#CCCN(CCC#N)C(=S)NC1CC2C=CC1C2 (stereo not given)	-1.7	8.1	-0.2	11.2	-6.8	0.5	·	·
N#Cc1ccc(C(=O)OCC(=O)N2CCCCCC2)cc1	-2.9	·	0.0	15.2	21.5	0.3	·	·
CCCCN1/C(=C/c2ccc3ccccc3[n+]2CC)Sc2ccccc21	86.8*	·	8.4*	33.4	80.0*	94.3*	67.2*	104.4*
CCN1/C(=C/c2ccc3ccccc3[n+]2CC)C=Cc2ccccc21	97.0*	-9.3	0.7	-1.2	88.5*	160.4*	71.2*	68.4*	NR2E3 ag conf=98.0*;VP16 counter=87.6*
COc1ccc(NC(=O)CSc2nc(SC)ns2)cc1	-154.1	2.4	-0.1	-58.1	-94.8	0.0	-45.0	·
N#Cc1nc(Nc2cccc(Cl)c2)c2ncn(C3CCCC3)c2n1	-256.6	-2.5	1.5	-259.5	-24.9	2.5	-58.8	·	697 NFkB conf=-358.2
Cn1nc(CC(=O)Nc2ccc3c(c2)CCC3)c2ccccc2c1=O	59.4*	·	2.3	41.4*	25.7	94.8*	67.5*	78.1*	697 NFkB conf=46.9*
CCCC(=O)NC(c1ccc(C(C)C)cc1)c1ccc2cccnc2c1O (stereo not given)	59.8*	2.5	0.2	-32.9	-12.9	0.8	80.9*	·
CCCCCCCCCCCCCCCC[n+]1cccc2ccccc21	87.5*	-0.1	0.0	62.3*	24.3	75.9*	87.8*	102.5*	697 NFkB conf=23.1*
CCOc1ccc(-n2c(-c3ccc(OC)cc3)c[n+]3c2CCCCC3)cc1	73.0*	0.8	0.4	56.8*	9.2	10.5	58.2*	·	697 NFkB conf=65.0*
Cc1ccc2nc(C)c(CN3CCN(c4ccc([N+](=O)[O-])cc4Cl)CC3)n2c1	51.0*	1.3	1.0	-25.5	104.2*	87.9*	46.0*	101.8*	NR2E3 ag conf=95.2*;VP16 counter=84.2*
O=C(CCc1ccccc1)NNC(=O)COc1ccccc1Cl	11.7	1.3	-0.1	0.6	-6.0	0.7	·	·
COc1cccc(NS(=O)(=O)c2ccc3c(c2)NC(=O)C(C)S3)c1 (stereo not given)	-5.1	-3.3	0.4	-21.0	57.8	0.3	·	·	NR2E3 ag conf=35.7;VP16 counter=34.9
CCCn1c(N)c(C(=O)CSc2nc3ccccc3s2)c(=O)[nH]c1=O	-111.5	2.2	1.0	-432.9	-12.4	1.3	·	·	697 NFkB conf=i
C=CCNc1ncnc2c1cnn2-c1ccc(Cl)cc1	-157.3	0.1	0.1	-223.1	-155.9	2.1	-142.8	·
Nc1ncn([C@@H]2O[C@H](CO)[C@@H](O)[C@H]2O)c(=O)n1	79.8*	-3.5	0.2	-116.2	53.8	2.5	84.7*	·	NR2E3 ag conf=40.0;VP16 counter=39.4
CCOC(=O)c1c(C)[nH]c(C(=O)OCC(=O)c2ccccc2)c1C	-193.4	1.8	1.4	-220.5	-136.0	-0.7	-151.2	·
Cc1cc(=O)[nH]c(Nc2ccccc2C)n1	3.1	2.7	-0.1	1.7	-3.0	-1.1	·	·
O=C(CN1C(=O)c2ccccc2C1=O)NCC1CCCO1 (stereo not given)	14.3	0.9	0.1	15.2	1.3	7.7	·	·
CCOC(=O)CC1NCCc2c1[nH]c1ccc(OC)cc21 (stereo not given)	5.1	2.5	0.1	5.5	-19.4	0.1	·	·
CCc1c(C)nc2ncnn2c1NCCc1ccc(OC)cc1	78.2*	-0.7	2.1	-15.2	84.2*	51.4*	68.0*	65.1*	NR2E3 ag conf=89.2*;VP16 counter=65.6
COC(=O)CSc1nsc(SCC(=O)OC)n1	62.3*	-2.5	-0.4	-45.7	16.0	0.1	10.1	·
O=C(Nc1ccccc1N1CCN(c2ccccc2)CC1)c1ccccc1	-2.2	-3.1	0.9	-1.1	-16.1	0.8	·	·
Cc1cccc(OCc2cc(-c3ccccc3)no2)c1C	-54.1	-5.7	0.2	-49.6	-110.8	0.5	·	·
Cc1cc(C)cc(NS(=O)(=O)c2ccc(-c3cnc(C4CC4)o3)cc2)c1	55.9*	-0.5	0.4	-52.5	52.6	2.1	55.2*	·	NR2E3 ag conf=47.3;VP16 counter=33.8
N#CC(c1cccc(Cl)c1)c1ccc2c(C(F)(F)F)cc(C(F)(F)F)nc2n1 (stereo not given)	58.2*	0.6	-0.8	66.2*	110.3*	114.2*	59.0*	89.5*	697 NFkB conf=33.2*;NR2E3 ag conf=99.4*;VP16 counter=90.6*

Screening results as filed in PubChem.
